From ChEMBL document CHEMBL1125252, “Synthesis and anti-HIV-1 activity of 4,5,6,7-tetrahydro-5-methylimidazo[4,5,1-jk][1,4]benzodiazepin- 2(1H)-one (TIBO) derivatives” (J Med Chem, 1991)

Key:
MT4 [1] = test: Effective concentration required to achieve 50% protection of MT-4 cells against the cytopathic effect of HIV-1; I = Inactive; format: functional, cell-based, Homo sapiens
Method in brief: (§1)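 MT-4 cells were infected with HIV-1 or mock-infected, then incubated with a range of test-compound concentrations. IC50 is the concentration giving 50% protection against HIV-1-induced cytopathic effect. CC50 is the concentration reducing viability of mock-infected cells by 50%. SI is CC50/IC50. Most determinations were run in duplicate and averaged.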

MT4 [2] = test: (§2) Cytotoxic concentration required to reduce the viability of mock-infected MT-4 cells by 50%.; format: functional; settings: Homo sapiens; method in brief: as §1
MT4 [3] = test: Selectivity index measured as the ratio of CC50/IC50 values.; format: functional; method in brief: as §1
[4] = tested on: Human immunodeficiency virus 1; test: Effective concentration required to achieve 50% protection of MT-4 cells against the cytopathic effect of HIV-1.; format: functional, organism-based; settings: Human immunodeficiency virus 1, MT4; method in brief: as §1
MT4 [5] = test: as §2; format: functional, cell-based; settings: Homo sapiens; method in brief: as §1

SMILES	IC50 (MT4 [1])	CC50 (MT4 [2])	Selectivity index (MT4 [3])	IC50 [4]	CC50 (MT4 [5])
C[C@H]1Cn2c(O)nc3cccc(c32)CN1	Not Active	901 µM	–	–	–
C=C(C)CN1Cc2cccc3[nH]c(=O)n(c23)C[C@@H]1C	–	222 µM	11	19 µM	–
CCN1Cc2cccc3nc(O)n(c23)CC1C (configuration not stated)	Not Active	592 µM	–	–	–
CC1Cn2c(O)nc3cccc(c32)CN1Cc1ccc[nH]1 (configuration not stated)	Not Active	92 µM	–	–	–
CCCCN1Cc2cccc3nc(O)n(c23)CC1C (configuration not stated)	–	501 µM	5	100 µM	–
CC(C)CN1Cc2cccc3nc(O)n(c23)CC1C (configuration not stated)	Not Active	82 µM	–	–	–
C=C(CN1Cc2cccc3nc(O)n(c23)CC1C)C(C)C (configuration not stated)	Not Active	18 µM	–	–	–
CC(C)=C(C)CN1Cc2cccc3nc(O)n(c23)CC1C (configuration not stated)	Not Active	> 876 µM	–	–	–
CC1Cn2c(O)nc3cccc(c32)CN1C/C=C\c1ccccc1 (configuration not stated)	–	388 µM	3	122 µM	–
C/C=C/C=C/CN1Cc2cccc3nc(O)n(c23)CC1C (configuration not stated)	Not Active	378 µM	–	–	–
COC(=O)CN1Cc2cccc3nc(O)n(c23)CC1C (configuration not stated)	–	925 µM	–	855 µM	–
C#CCN1Cc2cccc3nc(O)n(c23)CC1C (configuration not stated)	–	990 µM	–	580 µM	–
CC(C)=CCN1Cc2cccc3nc(O)n(c23)C[C@H]1C	–	450 µM	20	22 µM	–
C=C(CC)CN1Cc2cccc3nc(O)n(c23)CC1C (configuration not stated)	–	66 µM	2	37 µM	–
CC1Cn2c(O)nc3cccc(c32)CN1C/C=C/c1ccccc1 (configuration not stated)	Not Active	> 783 µM	–	–	–
CC(=O)CN1Cc2cccc3nc(O)n(c23)CC1C (configuration not stated)	Not Active	760 µM	–	–	–
C=CC(=C)CN1Cc2cccc3nc(O)n(c23)CC1C (configuration not stated)	–	290 µM	4	71 µM	–
C=C(CN1Cc2cccc3nc(O)n(c23)CC1C)c1ccccc1 (configuration not stated)	Not Active	3 µM	–	–	–
C/C=C(/C)CN1Cc2cccc3nc(O)n(c23)CC1C (configuration not stated)	–	106 µM	4	29 µM	–
C=CCCN1Cc2cccc3nc(O)n(c23)CC1C (configuration not stated)	–	552 µM	11	50 µM	–
CC1Cn2c(O)nc3cccc(c32)CN1CC#N (configuration not stated)	Not Active	508 µM	–	–	–
C/C=C/CN1Cc2cccc3nc(O)n(c23)CC1C (configuration not stated)	–	443 µM	8	58 µM	–
C=CCN1Cc2cccc3[nH]c(=O)n(c23)C[C@H]1C	Not Active	–	–	–	592 µM
C#CC(C)=CCN1Cc2cccc3nc(O)n(c23)CC1C (configuration not stated)	Not Active	707 µM	–	–	–
C[C@@H]1Cn2c(O)nc3cccc(c32)CN1	Not Active	901 µM	–	–	–

SMILES	IC50 (MT4 [1])	CC50 (MT4 [2])	Selectivity index (MT4 [3])	IC50 [4]	CC50 (MT4 [5])
CC(C)=CCN1Cc2cccc3nc(O)n(c23)C[C@@H]1C	–	427 µM	105	4 µM	–
CC1Cn2c(O)nc3cccc(c32)CN1CC1CC1 (configuration not stated)	–	588 µM	13	44 µM	–
C=CCN1Cc2cccc3[nH]c(=O)n(c23)CC1C (configuration not stated)	–	670 µM	10	70 µM	–
C=C(Cc1ccccc1)CN1Cc2cccc3nc(O)n(c23)CC1C (configuration not stated)	Not Active	572 µM	–	–	–
C/C=C\CN1Cc2cccc3nc(O)n(c23)CC1C (configuration not stated)	–	560 µM	16	35 µM	–
C=C(CN1Cc2cccc3nc(O)n(c23)CC1C)C(=O)OCC (configuration not stated)	Not Active	3 µM	–	–	–
CC(C)N1Cc2cccc3nc(O)n(c23)CC1C (configuration not stated)	Not Active	65 µM	–	–	–
C#C/C=C/CN1Cc2cccc3nc(O)n(c23)CC1C (configuration not stated)	Not Active	370 µM	–	–	–
C#C/C(C)=C/CN1Cc2cccc3nc(O)n(c23)CC1C (configuration not stated)	Not Active	18 µM	–	–	–
CC1Cn2c(O)nc3cccc(c32)CN1CCO (configuration not stated)	Not Active	776 µM	–	–	–
CC1Cn2c(O)nc3cccc(c32)CN1CC1=CCCCC1 (configuration not stated)	Not Active	212 µM	–	–	–
CC1Cn2c(O)nc3cccc(c32)CN1Cc1ncc[nH]1 (configuration not stated)	Not Active	685 µM	–	–	–
CC(C)=CCC/C(C)=C\CN1Cc2cccc3nc(O)n(c23)CC1C (configuration not stated)	Not Active	44 µM	–	–	–
C=C(Br)CN1Cc2cccc3nc(O)n(c23)CC1C (configuration not stated)	–	416 µM	7	62 µM	–
C=CCN1Cc2cccc3[nH]c(=O)n(c23)C[C@@H]1C	–	670 µM	10	66 µM	–
CC(=O)N1Cc2cccc3nc(O)n(c23)CC1C (configuration not stated)	Not Active	175 µM	–	–	–
CC1Cn2c(O)nc3cccc(c32)CN1Cc1ccco1 (configuration not stated)	–	529 µM	5	106 µM	–
CC(C)OCCN1Cc2cccc3nc(O)n(c23)CC1C (configuration not stated)	Not Active	504 µM	–	–	–
COC(=O)/C=C/CN1Cc2cccc3nc(O)n(c23)CC1C (configuration not stated)	Not Active	252 µM	–	–	–
C=C(C)CN1Cc2cccc3[nH]c(=O)n(c23)CC1C (configuration not stated)	–	665 µM	15	47 µM	–
CCCN1Cc2cccc3[nH]c(=O)n(c23)CC1C (configuration not stated)	–	722 µM	8	90 µM	–
CC(C)=CCN1Cc2cccc3nc(O)n(c23)CC1C (configuration not stated)	–	416 µM	33	12.5 µM	–
C(=NC1CCCCC1)=NC1CCCCC1 [DICYCLOHEXYLCARBODIIMIDE]	–	232 µM	1693	0.137 µM	–
O=c1[nH]cnc2c1ncn2[C@H]1CC[C@@H](CO)O1 [DIDANOSINE]	–	1050 µM	191	5.5 µM	–
Cc1cn([C@H]2C[C@H](N=[N+]=[N-])[C@@H](CO)O2)c(=O)[nH]c1=O [ZIDOVUDINE]	–	9.3 µM	6200	0.0015 µM	–
